# TPT1 inh – blocks Candida albicans tRNA 2'-phosphotransferase | hit rate 0.81% among 300,000 | recombinant caTPT1, FP RNA substrate dephosphorylation | AID 1962 | inhibition, % at 5 µM;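 active means inhibition above the mean of all tested compounds plus 3 SD, set per screening campaign, cut at about 24% in these data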;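 further: plate controls were DMSO alone for no effect and ferristatin control at 100 nM for full effect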
# IDE cell inh – cellular human IDE inhibition. P14735. HEK cells, FAbetaB cleavage, fluorescence polarization. inhibition, % at 5.59 µM. hit rate 0.41% among 320,000;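 active means percent inhibition above the average of all tested compounds plus 3 SD, set per screening campaign, cut at about 16% in these data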;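 further: IDE supplied by intact live HEK cells; FP after avidin binding of uncleaved biotin substrate so inhibition keeps polarization high; 0% = DMSO wells and 100% = 60 µM reference IDE inhibitor Ii1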
# IDE cell activ – boosts human insulin-degrading enzyme activity in HEK cells | P14735 | FAbeta-B cleavage, fluorescence polarization; 0% vehicle, 100% cell-free pure enzyme wells | activation, % at 5.96 µM | hit rate 0.073% among 340,000 | AID 493087;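 active means activation above the mean of all tested compounds plus 3 SD, set per screening campaign, cut at about 17% in these data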
# CSN inh – CSN deneddylation inhibition; Q92905; Purified CSN, SCF-Nedd8-OG deneddylation, fluorescence polarization; inhibition, % at 12.5 µM; hit rate 0.38% among 360,000;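 active means pattern-corrected inhibition above about 35%, with an unprinted fluorescence ratio check between 0.5 and 1.5, limit read from the data, passing the limit was not always enough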;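 further: 0% = enzyme with substrate and 100% = substrate without enzyme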
#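 Material: purified human Csn5 enzyme expressed in HEK293T cells / Medium: Tris buffer pH 7.5, NaCl, DTT, Tween-20, trehalose, ovalbumin / Compound dosing: 12.5 µM single point / Schedule: 90 min incubation of compound, enzyme and substrate at room temperature / Signal: fluorescence polarization of the substrate / Control set: no-enzyme wells high, enzyme-with-substrate wells low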
# Rpn11 block – blocks the human proteasome subunit Rpn11. O00487. human 26S proteasome, Ub4-pepOG fluorescence polarization; 20S core pre-blocked with epoxomicin. inhibition, % at 20 µM. hit rate 0.59% among 360,000;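 active means inhibition at 20 µM, scaled to each plate's controls, above about 33%, limit read from the data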
# HNF4A DNA FP – change in binding of human HNF4 alpha to DNA | hit rate 0.3% among 360,000 | HNF4a-FITC DNA binding, fluorescence polarization, 1 h | P41235 | activity change, % at 10 µM | AID 1224865; in the data active means activity change above about 30%, passing the limit was not always enough
# caTPT1 confirm – confirmation of Candida albicans TPT1 inhibitors; shares compounds with TPT1 inh; recombinant caTPT1, fluorescence polarization, RNase T1 coupled; inhibition, % at 5 µM; hit rate 74% among 2,400; AID 2149;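 active means inhibition above the primary screen limit, the mean inhibition of all tested compounds plus 3 SD, cut at about 25% in these data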
# RNase T1 inh – counter-screen for TPT1 inhibitors: inhibitors of Aspergillus oryzae RNase T1 | shares compounds with TPT1 inh | RNase T1 cleavage, fluorescence polarization, 1536-well | inhibition, % at 5 µM | hit rate 83% among 2,400;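 active means inhibition above the solvent-only control well mean plus 3 SD, limit set per screening run, cut at about 23% in these data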;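 further: plate controls were DMSO wells with enzyme for no effect and wells without RNase T1 for full effect; inhibitors block cleavage so intact labeled substrate keeps polarization high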
# Target sequence (P00651 whole entry, looked up): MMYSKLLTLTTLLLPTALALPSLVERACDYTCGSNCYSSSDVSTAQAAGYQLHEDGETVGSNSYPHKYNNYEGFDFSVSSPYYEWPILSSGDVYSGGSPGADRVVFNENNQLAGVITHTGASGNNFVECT
# IDE inh confirm – confirmation of human insulin-degrading enzyme inhibitors in cells | HEK cells, FAbetaB cleavage, fluorescence polarization | inhibition, % at 5.59 µM | shares compounds with IDE cell inh | hit rate 51% among 1,200;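 active means mean inhibition across triplicate wells above the cutoff set by the earlier primary insulin-degrading enzyme screen, cut at about 16% in these data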;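 further: 0% = DMSO wells and 100% = 60 µM reference IDE inhibitor Ii1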
# HEK293 tox – counter-screen for IDE inhibitors: cytotoxicity in HEK cells | HEK293 cytotoxicity, ATP luminescence | hit rate 28% among 1,200 | inhibition, % at 5.59 µM | AID 449730 | shares compounds with IDE cell inh; in the data active means inhibition above about 22%;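 further: 0% = vehicle wells and 100% = reference cytotoxic drug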
# Rpn11 confirm – Rpn11 inhibition confirmation, single concentration; AID 602318; purified human 26S proteasome, Ub4-pepOG fluorescence polarization; proteasome pretreated with epoxomicin; shares compounds with Rpn11 block; hit rate 29% among 1,900; inhibition, % at 20 µM
# MMP-2 counter – counter-screen for RPN11 inhibitors: inhibition of human MMP-2; shares compounds with Rpn11 block; recombinant MMP-2, FRET peptide cleavage fluorescence; inhibition, % at 20 µM; hit rate 4% among 1,900; AID 602330;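 further: human MMP-2 activated beforehand with APMA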
# Thrombin inh – blocks bovine thrombin, flagging nonselective RPN11 hits; hit rate 13% among 1,900; shares compounds with Rpn11 block; bovine thrombin cleavage of Ub4-pepOG, fluorescence polarization; inhibition, % at 20 µM;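 active means mean inhibition at least 40% at 20 µM, or signal 3 deviations below plate average, so some actives read negative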;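 further: plate controls were thrombin with DMSO for no effect and buffer wells lacking thrombin for full effect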
# Target sequence (P00735 whole entry, looked up): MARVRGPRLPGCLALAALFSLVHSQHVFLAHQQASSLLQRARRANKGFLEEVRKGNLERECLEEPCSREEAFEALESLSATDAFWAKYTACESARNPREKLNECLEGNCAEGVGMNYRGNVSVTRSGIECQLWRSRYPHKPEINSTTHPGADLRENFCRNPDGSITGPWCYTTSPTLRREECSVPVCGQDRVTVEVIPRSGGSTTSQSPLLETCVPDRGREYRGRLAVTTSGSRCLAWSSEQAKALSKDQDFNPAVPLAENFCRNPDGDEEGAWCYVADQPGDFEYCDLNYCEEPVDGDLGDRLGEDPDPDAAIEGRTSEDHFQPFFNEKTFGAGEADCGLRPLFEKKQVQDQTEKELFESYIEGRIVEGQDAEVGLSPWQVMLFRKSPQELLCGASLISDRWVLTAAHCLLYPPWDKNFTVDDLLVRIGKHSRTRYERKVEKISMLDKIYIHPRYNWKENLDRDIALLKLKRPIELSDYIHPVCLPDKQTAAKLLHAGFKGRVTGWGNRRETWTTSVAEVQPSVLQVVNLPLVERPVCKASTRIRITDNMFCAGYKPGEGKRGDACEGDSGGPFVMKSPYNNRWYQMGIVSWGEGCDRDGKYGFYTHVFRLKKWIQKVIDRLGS
# Numbers without * were called inactive; · = no result given. An excerpt weighted towards active compounds, which were near 1.7% of everything screened. Unless noted, no stated cut-off is given here; in the data, active means inhibition above about 40%; inactive means the rest.
SMILES,TPT1 inh,IDE cell inh,IDE cell activ,CSN inh,Rpn11 block,HNF4A DNA FP,caTPT1 confirm,RNase T1 inh,Rpn11 confirm,MMP-2 counter,Thrombin inh,others
CCOC(=O)c1c(C)[nH]c(O)c1C=Nc1ccc(C(F)(F)F)cc1,35.6*,3.3,0.7,-0.3,49.3*,14.7,30.4*,39.6*,1.8,-0.7,-0.7,
CCc1nc2c(OCc3ccc(Cl)cc3Cl)cccn2c1N(C)C(C)=O,·,·,·,-1.5,7.5,1.3,·,·,·,·,·,
CCCCCC/C(C)=C1/SC(=S)NC1=O,51.2*,15.8,-1.4,23.1,47.6*,21.5,13.0,18.6,3.3,17.9,5.0,
CC(=O)NC(c1ccccc1)c1nc(/C=C/c2ccccc2)cs1 (stereo not given),·,·,·,4.2,-1.5,1.1,·,·,·,·,·,
COc1ccc(/C=C2\SC(=S)N(C(C(=O)O)c3ccccc3)C2=O)c(OC)c1 (stereo not given),26.8*,5.3,-5.2,13.7,40.6*,27.8,39.8*,53.1*,17.6,-23.8,20.6,
Cc1c(C(=O)O)cccc1-n1c(C)cc(/C=N/Nc2ccc([N+](=O)[O-])cn2)c1C,27.8*,-2.4,2.5,9.0,56.3*,5.8,46.5*,56.9*,23.4,-51.5,-3.5,
CC(=O)NC(c1ccccc1)c1nc(-c2csc3ccccc23)cs1 (stereo not given),·,·,·,-1.4,1.2,-4.9,·,·,·,·,·,
COC(=O)c1ccc(/C=C/C(=O)c2ccc(OC)c(OC)c2)cc1,-1.1,2.0,9.8,10.9,-2.6,0.0,·,·,·,·,·,
O=C(Nc1ccc(F)cc1)C(CCc1ccccc1)N1CCN(c2cccc(C(F)(F)F)n2)CC1 (stereo not given),·,·,·,0.7,·,0.8,·,·,·,·,·,
Cc1cccc(N2CCN(C(=O)Cn3nc(C)n4cccc4c3=O)CC2C)c1 (stereo not given),-1.8,-0.9,-3.4,3.5,-0.4,-2.3,·,·,·,·,·,
COc1cccc(/C=C2\Oc3ccc(O)cc3C2=O)c1O,48.8*,5.5,-2.3,6.0,43.6*,8.5,71.1*,78.8*,-6.0,-73.3,-13.5,
CC(Cl)=CCn1c(NCCc2ccccc2)nc2c1c(=O)n(C)c(=O)n2C,·,·,·,-2.2,-6.5,-1.2,·,·,·,·,·,
CCN1C(=S)SC(=O)C1=C1C=C(C)N(Cc2ccco2)C(C)=C1,162.6*,33.4*,-30.2,16.6,45.9*,36.2,126.1*,131.4*,1.6,4.1,34.1,IDE inh confirm=42.4*;HEK293 tox=13.0
OC(c1cccnc1)c1nc(-c2ccc3c(c2)OCO3)cs1 (stereo not given),·,·,·,0.1,-1.3,-0.4,·,·,·,·,·,
CC(C)CN(C(=O)CCNC(=O)c1ccc(Cl)cc1)C1CCS(=O)(=O)C1 (stereo not given),·,3.2,4.7,-2.2,-1.4,-0.5,·,·,·,·,·,
COc1ccc2c(/C=C/c3cc[n+](C)cc3)c[nH]c2c1,43.0*,14.2,-8.3,24.6,52.1*,36.0*,46.6*,59.4*,67.9*,-38.4,71.8*,
CN(C)S(=O)(=O)c1cccc(-c2nn(-c3ccccc3)cc2/C=C2\SC(=S)NC2=O)c1,74.7*,25.6*,-1.0,22.3,86.5*,58.5*,23.9,32.9*,35.2,11.3,18.8,IDE inh confirm=-2.7;HEK293 tox=23.1*
CC[n+]1ccc(/C=C2\Sc3ccccc3N2CCCS(=O)(=O)[O-])c2ccccc21,31.0*,17.1*,2.5,0.7,32.6*,5.7,14.1,19.0,-2.8,-43.6,-12.2,IDE inh confirm=7.7;HEK293 tox=9.4
COC(=O)c1ccc(C)c(NC(=O)CCSc2ccccc2)c1,-3.8,5.9,-0.6,4.3,-6.9,0.1,·,·,·,·,·,
O=C(Nc1nc2c(s1)CN(Cc1ccccc1)CC2)c1c(F)cccc1F,24.4*,0.2,-0.6,6.0,46.1*,27.2,36.8*,48.8*,-1.9,-42.5,-8.8,
CCOC(=O)Cc1csc(NC(=O)c2sc3nc4ccc(C)cc4cc3c2N)n1,25.6*,-1.9,-4.3,-1.5,60.8*,37.9*,51.3*,62.1*,76.7*,-42.3,40.6*,
COc1ccc2o/c(=N/NC(=O)c3cccs3)c(C(N)=O)cc2c1,51.6*,6.0,-4.2,17.9,44.4*,14.7,67.6*,78.7*,70.2*,-28.4,43.1*,
CCCc1cc(C(=O)Cc2ccc(F)cc2)c(O)cc1O,-2.9,-6.5,1.7,4.0,-1.0,-3.0,·,·,·,·,·,
N#Cc1c(SCC(=O)Nc2nncs2)sc2c(O)cc(=O)[nH]c12,76.2*,3.0,4.5,34.0,52.7*,-34.0,9.1,14.7,36.6,52.1*,9.1,
CC(=O)N1CCN(c2ccc(NC(=O)c3cc4ccccc4o3)cc2)CC1,-3.2,8.7,-0.2,-1.9,1.6,-2.4,·,·,·,·,·,
SMILES,TPT1 inh,IDE cell inh,IDE cell activ,CSN inh,Rpn11 block,HNF4A DNA FP,caTPT1 confirm,RNase T1 inh,Rpn11 confirm,MMP-2 counter,Thrombin inh,others
O=C(NC1CCCC1)c1nc(-c2c(F)cccc2F)oc1-c1ccccc1,·,·,·,-0.7,·,0.1,·,·,·,·,·,
N#Cc1ccccc1NC(=O)C1CCCO1 (stereo not given),·,·,·,-0.5,-0.3,3.8,·,·,·,·,·,
O=C(CSc1n[nH]c(=O)n1Cc1ccco1)Nc1ccccc1,2.2,-1.3,·,-1.6,-4.3,-0.3,·,·,·,·,·,
COc1ccc(N/C=C/C(=O)c2sc(-c3ccccc3)nc2C)cc1,71.1*,5.2,1.1,5.1,39.8*,23.0,51.6*,64.7*,17.2,-14.9,-17.4,
COc1ccc(S(=O)(=O)Nc2cc(OC)c(NC(=O)c3ccco3)cc2OC)cc1,-4.2,-0.4,-3.1,2.1,-5.8,0.8,·,·,·,·,·,
c1cc(Nc2cccc3nccnc23)c2nccnc2c1,25.3*,4.6,-6.5,13.6,34.0*,7.3,24.8*,35.1*,30.6,-43.3,25.8,
COc1cccc(/C=N/NC(=O)CSc2ccccc2C)c1OC,-4.6,3.7,4.9,-2.2,-8.1,1.4,·,·,·,·,·,
O=C(COC(=O)c1ccccc1Cl)Nc1cccc(S(=O)(=O)N2CCCCC2)c1,·,·,·,-5.0,-0.8,-2.3,·,·,·,·,·,
CCc1nnc(NC(=O)c2sc3nc4cc(C)ccc4cc3c2N)s1,26.9*,5.8,-21.4,3.9,71.1*,32.2,28.5*,41.1*,25.9,-8.9,-70.0,
CC1Sc2ccc(S(=O)(=O)N3CCC(C(=O)N4CCN(C)CC4)CC3)cc2NC1=O (stereo not given),-0.6,-1.0,9.4,-0.2,11.1,3.0,·,·,·,·,·,
